High-throughput results from PubChem BioAssay.
This is a sample that favours compounds with a hit; in the whole collection about 1.6% have one here.
procasp3 activ – activators of human procaspase-3 D3A mutant, primary screen, biochemical, absorbance, PC-3 D3A mutant, single concentration | Caspase-3 (Homo sapiens), P42574 | recombinant procaspase-3 D3A, Ac-DEVD-pNA absorbance 405 nm | activation, % at 8.5 µM | 0.11% of 330,000 active | AID 463141, 2010;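 active means activation above the mean of all tested compounds plus 3 SD, cut at about 21% in these data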
Target sequence (P42574 whole entry D9A/D28A/D175A): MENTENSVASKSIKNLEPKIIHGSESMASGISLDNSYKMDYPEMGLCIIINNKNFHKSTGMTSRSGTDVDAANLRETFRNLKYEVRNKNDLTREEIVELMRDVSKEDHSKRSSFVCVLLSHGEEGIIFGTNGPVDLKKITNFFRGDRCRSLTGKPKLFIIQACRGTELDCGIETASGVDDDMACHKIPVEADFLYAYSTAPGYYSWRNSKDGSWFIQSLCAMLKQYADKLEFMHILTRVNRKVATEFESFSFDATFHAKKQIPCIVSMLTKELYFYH
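Evaluation: percent activation relative to control range; Material: Procaspase-3 D3A mutant, all three cleavage aspartates alanine; Compound: single dose, 8.5 µM nominal compound, 0.8% DMSO; Replication: one well per compound; Signal: absorbance at 405 nm, 0 and 120 min; Schedule: 1 h preincubation plus 2 h reaction at 25 °C.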
Neddylation inh – inhibitors of cullin neddylation, primary screen, biochemical, TR-FRET, uHTS, NAE and Ubc12. AID 651699, 2012. calls only at 25 µM. NEDD8-conjugating enzyme Ubc12 (Homo sapiens) + NEDD8-activating enzyme E1 regulatory …. 0.58% of 360,000 active; in the data active means inhibition above about 36%
procasp7 counter – procaspase-7 activators, primary screen, counter-screen for procaspase-3 activator project, biochemical, absorbance, HTS, human. Caspase-7 (Homo sapiens), P55210. recombinant procaspase-7, Ac-DEVD-pNA absorbance 405 nm; D23A/D198A/D206A triple mutant, cannot self-cleave; scale: DMSO 0, 5 µM enzyme 100. activation, % at 8.5 µM. 0.093% of 330,000 active;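 active means percent activation above the screen-wide mean plus 3 SD, cut at about 25% in these data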
Target sequence (P55210 whole entry D23A/D198A/D206A): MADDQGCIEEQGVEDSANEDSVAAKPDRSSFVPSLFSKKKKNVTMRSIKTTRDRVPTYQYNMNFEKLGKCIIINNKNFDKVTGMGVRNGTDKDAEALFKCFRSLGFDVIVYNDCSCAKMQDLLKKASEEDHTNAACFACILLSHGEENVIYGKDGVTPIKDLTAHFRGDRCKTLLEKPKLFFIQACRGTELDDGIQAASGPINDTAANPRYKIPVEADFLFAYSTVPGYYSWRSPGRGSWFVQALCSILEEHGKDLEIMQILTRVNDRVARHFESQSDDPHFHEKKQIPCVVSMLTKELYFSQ
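signal = Epi-absorbance of released pNA at 405 nm, two timepoints | assay system = Uncleavable procaspase-7 mutant enzyme | reagent = Ac-DEVD-pNA substrate, 400 µM as added | times = 1 h enzyme–compound preincubation and 2 h substrate reaction, both 25 °C | benchmarks = low DMSO alone, high DMSO plus 5 µM PC-7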
proKLK7 act – proKLK7 zymogen activators, primary screen, biochemical, fluorescence intensity; purified proKLK7, EDANS-DABCYL substrate fluorescence; 100% is mature enzyme control, 0% vehicle; activation, % at 7 µM; 0.9% of 370,000 active;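 active means activation above the mean of all tested compounds plus 3 SD, computed per campaign excluding outliers beyond control limits, cut at about 13% in these data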
Neddyl conf – blockade of NEDD8 conjugation to cullin – biochemical, TR-FRET, single concentration, confirmation; TR-FRET cullin neddylation biochemical assay; shares compounds with Neddylation inh; calls only at 25 µM; AID 652217, 2013; 13% of 1,800 active; in the data active means inhibition above about 40%;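 further: neddylation substrate is the cullin 1 ring ligase complex with SKP2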
Of the large screens only hits and unclear results are named; the others gave an inactive call (follow-up assays come after a bar, where shown).

Cc1cccc(C(=O)N2CCN(c3ccc(N4CCOCC4)nn3)CC2)c1	none (not shown: Neddylation inh)
COc1cc(/C=N/NC(=O)c2ccc(CSc3nc4ccccc4[nH]3)cc2)cc(OC)c1OC	Neddylation inh active | Neddyl conf active
CCOC(=O)C1=C(C)NC(C)=C(C(=O)OCC)C1C(=O)OCC(=O)NCCc1ccc(S(N)(=O)=O)cc1	Neddylation inh active | Neddyl conf inactive
O=C(N/N=C/c1cccnc1)c1ccc(CN2c3cccc4cccc(c34)S2(=O)=O)cc1	Neddylation inh active | Neddyl conf active
COc1c(C)cc(C(O)c2ncc(-c3ccc(C(F)(F)F)cc3)[nH]2)cc1C (stereo not given)	none (no result: procasp3 activ, procasp7 counter)
N/C(=N\N=Cc1ccc2c(c1)OCO2)NN=Cc1ccc2c(c1)OCO2	Neddylation inh active (not shown: procasp3 activ, procasp7 counter)
Cc1ccc2nc(-c3ccc(NC(=O)COCC(=O)O)cc3)sc2c1	Neddylation inh active | Neddyl conf active
COc1cc(/C=N/Nc2nc3ccccc3[nH]2)cc(Br)c1OCC(=O)N(C)C	Neddylation inh active | Neddyl conf active
CCOC(=O)c1cc2c(=O)n3ccccc3nc2n(C(C)C)c1=NC(=O)c1c(-c2ccccc2Cl)noc1C	none (not shown: Neddylation inh)
COc1cc(/C=C/C(=O)OC(C)C(=O)NC2CCCCC2C)cc(Cl)c1OC (stereo not given)	Neddylation inh active | Neddyl conf inactive
COCCN(CCOC)C(=O)c1cc2c(=O)n3ccccc3nc2s1	none (not shown: Neddylation inh)
CCOC(=O)CSc1ccc2nnc(-c3cccnc3)n2n1	Neddylation inh active
O=C(c1ccc(F)cc1)N1CCN(c2ccc(N3CCOCC3)nn2)CC1	none (not shown: Neddylation inh)
COc1ccc(-c2nnc(SCC(=O)NN=Cc3c(O)ccc4ccccc34)n2-c2ccc(OC)cc2)cc1	none (no result: procasp3 activ, Neddylation inh, procasp7 counter)
O=S(=O)([N-]c1nc2ccccc2nc1-n1cc[n+](Cc2ccccc2)c1)c1ccccc1	Neddylation inh active | Neddyl conf active
Cc1ccc(C(=O)N2CCN(c3ccc(N4CCOCC4)nn3)CC2)cc1	Neddylation inh active
O=C(c1cc(Br)ccc1Cl)N1CCN(c2ccc(N3CCOCC3)nn2)CC1	Neddylation inh active
Cc1csc(SCC(=O)Nc2cccc3nsnc23)n1	Neddylation inh active
COCCNC(=O)C1CCCN(C(=O)c2oc3ccccc3c2C)CC1 (stereo not given)	none (no result: procasp3 activ, procasp7 counter)
COc1ccc(C2C3=C(CC(C)(C)CC3=O)Nc3cc4c(cc32)OCO4)cc1 (stereo not given)	none (not shown: Neddylation inh)
Cc1cc(=O)oc2cc(OC(C)C(=O)N3CCOCC3)c(Cl)cc12 (stereo not given)	Neddylation inh active (no result: procasp3 activ, procasp7 counter) | Neddyl conf inactive
CN(C)c1cccc(C(=O)NCCCSc2ccccc2)c1	Neddylation inh active
CCN1CCN(CCCNC(=O)c2cc3c(=O)[nH]c4ccccc4c3s2)CC1	none (not shown: Neddylation inh)
COc1ccc2c(=O)c(-c3ccc(OC)c(OC)c3)coc2c1	none
Nc1ccccc1-n1cccc1	Neddylation inh active | Neddyl conf inactive
O=C(Nc1cccc2nsnc12)c1ccc2c(c1)OCO2	Neddylation inh active | Neddyl conf active
O=C(Nc1ccc(Cl)c(S(=O)(=O)N2CCCCC2)c1)c1ccco1	none
Cc1cc(N2CCOCC2)n2cc(-c3ccc(F)cc3)nc2n1	Neddylation inh active | Neddyl conf inactive
COCCN(CC(=O)Nc1ccccc1C(F)(F)F)C(=O)c1ccc(-n2cccn2)cc1	none
Cc1occc1-c1nnc(SCC(=O)c2cc3ccccc3oc2=O)o1	none
O=C1NC(c2ccc(Cl)c([N+](=O)[O-])c2)Nc2ccccc21 (stereo not given)	none
O=S(=O)(Nc1ccc(-c2nc3cccnc3s2)cc1)c1ccc(Cl)s1	none (not shown: Neddylation inh)
O=[N+]([O-])c1cccc(C2(O)COc3ccccc3O2)c1 (stereo not given)	none
CCCCOc1ccc(C(=O)N2CCN(c3ccc(N4CCOCC4)nn3)CC2)cc1	Neddylation inh active
O=C(NCCc1c[nH]c2ccccc12)OCc1cn(-c2cccc(C(F)(F)F)c2)nn1	none (no result: procasp3 activ, Neddylation inh, procasp7 counter)
CCOC(=O)CN1CCc2c(C)nc3c(-c4ccc(OC)c(OC)c4)cnn3c21	none
COC(=O)Cn1c(CCC(=O)O)ccc1-c1ccccc1	Neddylation inh active | Neddyl conf inactive
CNc1cncc(C(=O)O)c1	Neddylation inh active
CCC(=O)Nc1c(-c2ccc(C)cc2)nc2ccc(C)cn12	Neddylation inh active | Neddyl conf inactive
COC(=O)c1nc(N)sc1-c1ccccc1	Neddylation inh active
C=CCN1C(=O)[C@@H](CC(=O)NCCCN2CCCC2=O)[C@]2(C(=O)OC)CCCCC=C12	none (no result: procasp3 activ, Neddylation inh, procasp7 counter)
Cc1coc2cc3oc(=O)c(Cc4ccccc4)c(C)c3cc12	none
Cc1cccc(OCC(=O)N/N=C/c2ccc(N(C)C)cc2)c1	Neddylation inh active | Neddyl conf active
CCOC(=O)[C@]12CCCCC/C=C\1N(Cc1ccc(OC)cc1)C(=O)[C@H]2CC(=O)NCc1cccc(C(F)(F)F)c1	none (no result: procasp3 activ, Neddylation inh, procasp7 counter)
COCc1ccc(CN2CCc3c([nH]c4ccccc34)C2CC(C)C)o1 (stereo not given)	Neddylation inh active | Neddyl conf inactive
CCOC(=O)c1ccc(OC)c(OC)c1Cl	none
COCCn1nnnc1C(c1cc2cc(OC)c(OC)cc2[nH]c1=O)N1CCN(c2ccc(O)cc2)CC1 (stereo not given)	Neddylation inh active | Neddyl conf inactive
O=C(O)c1cc(-c2ccc3c(c2)OCO3)nc2ccc(Cl)cc12	Neddylation inh active
COc1cc(/C=C/c2cc(C(=O)O)c3ccccc3n2)ccc1OC(F)F	Neddylation inh active
CCOc1ccccc1C(=O)Nc1ccc(C(=O)NCC2COc3ccccc3O2)cc1 (stereo not given)	none (no result: procasp3 activ, Neddylation inh, procasp7 counter)
CCCC[n+]1ccn(-c2nc3ccccc3nc2[N-]S(=O)(=O)c2ccc(C)cc2)c1	none
CCOc1ccc2c(=O)c(Oc3ccccc3OCC)coc2c1	none
Cc1cc(C(=O)N/N=C/c2sc(N3CCOCC3)nc2-c2ccccc2)c(C)o1	none
Cc1ccc(S(=O)(=O)c2c(N)n(Cc3ccco3)c3nc4ccccc4nc23)cc1	none (not shown: Neddylation inh)
COc1ccc(C2C3=C(CC(C)(C)CC3=O)Nc3c2c(=O)[nH]c2nc(C)nn32)cc1 (stereo not given)	Neddylation inh active | Neddyl conf active
COc1ccc(-c2cn3cccnc3n2)cc1NC(=O)C(C)C	none (not shown: Neddylation inh)
